Laboratory results reported in ChEMBL document CHEMBL1153862, “Design, synthesis and biological evaluation of novel fluorinated docetaxel analogues” (Eur J Med Chem, 2009).

Legend:
[1] = Toxicity in Kunming mouse assessed as survival; format: organism-based; settings: in vivo
How it was run: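 Healthy Kunming mice of both sexes, 18–22 g, split into 7 weight-matched groups of 10. Single i.p. dose at 92.0, 115.0, 143.0, 179.0, 224.0, 280.0 or 350.0 mg/kg. Behaviour, body weight and deaths recorded over 14 days. LD₅₀ with 95% confidence limits derived by the Bliss method.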

A549 [2] = experiment: Antitumor activity against human A549 cells xenografted BALB/cA mouse at 12 mg/kg, iv relative to control; format: functional
How it was run: (§1)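 A549 NSCLC cells were injected s.c. into BALB/cA nude mice (18 ± 3 g, 6 per group). After 2–3 passages, tumors were grafted s.c. at the right oxter. Once tumors were palpable (about 100–300 mm³ in methods; 80–150 mm³ in table footnote), mice were randomized to untreated, docetaxel or treated groups, dosed i.v., and measured by calipers 3 times weekly. T/C% = mean treated/mean control tumor volume × 100, read at day 14.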

Mus musculus [3] = experiment: Toxicity in BALB/cA nude mouse assessed as survival at 12 mg/kg, iv; settings: in vivo
SK-OV-3 = experiment: Cytotoxicity against human SKOV3 cells after 72 hrs by SRB assay; format: functional, cell-based; settings: SK-OV-3, 72 h
How it was run: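 SK-OV-3 ovarian cells were grown in RPMI 1640 with 10% FBS at 37 °C and 5% CO2, seeded at 0.4–1.0 × 10⁴ cells/well and treated after 24 h. Compounds were dissolved in DMSO (≤0.1% final) and tested at at least five concentrations for 72 h. Growth was read by SRB at OD 520 nm; tests were run 3 times in quadruplicate. IC50 came from survival-versus-concentration curves.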

Mus musculus [4] = experiment: Toxicity in BALB/cA nude mouse assessed as change in body weight at 16 mg/kg, iv; settings: in vivo
A549 [5] = experiment: Antitumor activity against human A549 cells xenografted BALB/cA mouse at 16 mg/kg, iv relative to control; format: functional; how it was run: as §1
Mus musculus [6] = experiment: Toxicity in BALB/cA nude mouse assessed as survival at 16 mg/kg, iv; settings: in vivo
Mus musculus [7] = experiment: Toxicity in BALB/cA nude mouse assessed as change in body weight at 12 mg/kg, iv; settings: in vivo
Mus musculus [8] = experiment: Toxicity in BALB/cA nude mouse assessed as survival at 18 mg/kg, iv; settings: in vivo
A549 [9] = experiment: Antitumor activity against human A549 cells xenografted BALB/cA mouse at 18 mg/kg, iv relative to control; format: functional; how it was run: as §1
Mus musculus [10] = experiment: Toxicity in BALB/cA nude mouse assessed as change in body weight at 18 mg/kg, iv; settings: in vivo

Compound	LD50 [1] [mg/kg]	T/C (A549 [2]) [%]	Activity (Mus musculus [3])	IC50 (SK-OV-3) [nM]	Activity (Mus musculus [4]) [%]	T/C (A549 [5]) [%]	Activity (Mus musculus [6])	Activity (Mus musculus [7]) [%]	Activity (Mus musculus [8])	T/C (A549 [9]) [%]	Activity (Mus musculus [10]) [%]
CC(=O)O[C@@]12CO[C@@H]1C[C@H](O)[C@@]1(C)C(=O)[C@H](O)C3=C(C)[C@@H](OC(=O)[C@H](O)[C@@H](NC(=O)OC(C)(C)CF)c4ccccc4)C[C@@](O)([C@@H](OC(=O)c4ccccc4)[C@H]21)C3(C)C	74.1	41.5	Non-toxic	3.8	-22	37.9	Non-toxic	-19.1	–	–	–
CC(=O)O[C@@]12CO[C@@H]1C[C@H](O)[C@@]1(C)C(=O)[C@H](O)C3=C(C)[C@@H](OC(=O)[C@H](O)[C@@H](NC(=O)OC(C)(C)C(F)(F)F)c4ccccc4)C[C@@](O)([C@@H](OC(=O)c4cccc(F)c4)[C@H]21)C3(C)C	–	–	–	34	–	–	–	–	–	–	–
CC(=O)O[C@@]12CO[C@@H]1C[C@H](O)[C@@]1(C)C(=O)[C@H](O)C3=C(C)[C@@H](OC(=O)[C@H](O)[C@@H](NC(=O)OC(C)(C)CF)c4ccccc4)C[C@@](O)([C@@H](OC(=O)c4cccc(F)c4)[C@H]21)C3(C)C	–	53.7	Non-toxic	0.03	–	–	–	-18	Non-toxic	30.2	-31.3
CC(=O)O[C@@]12CO[C@@H]1C[C@H](O)[C@@]1(C)C(=O)[C@H](O)C3=C(C)[C@@H](OC(=O)[C@H](O)[C@@H](NC(=O)OC(C)(C)C(F)(F)F)c4ccccc4)C[C@@](O)([C@@H](OC(=O)c4ccccc4)[C@H]21)C3(C)C	–	91.8	Non-toxic	0.01	–	–	–	0	Non-toxic	72	-9.7
CC(=O)O[C@@]12CO[C@@H]1C[C@H](O)[C@@]1(C)C(=O)[C@H](O)C3=C(C)[C@@H](OC(=O)[C@H](O)[C@@H](NC(=O)OC(C)(C)C(F)F)c4ccccc4)C[C@@](O)([C@@H](OC(=O)c4ccccc4)[C@H]21)C3(C)C	–	91.5	Non-toxic	0.02	–	–	–	0	Non-toxic	83.5	-7.7
CC(=O)O[C@@]12CO[C@@H]1C[C@H](O)[C@@]1(C)C(=O)[C@H](O)C3=C(C)[C@@H](OC(=O)[C@H](O)[C@@H](NC(=O)OC(C)(C)C(F)F)c4ccccc4)C[C@@](O)([C@@H](OC(=O)c4cccc(F)c4)[C@H]21)C3(C)C	–	51.7	Non-toxic	0.05	–	–	–	-16.5	Non-toxic	24.4	-26.7
CC(=O)O[C@@]12CO[C@@H]1C[C@H](O)[C@@]1(C)C(=O)[C@H](O)C3=C(C)[C@@H](OC(=O)[C@H](O)[C@@H](NC(=O)OC(C)(C)C)c4ccccc4)C[C@@](O)([C@@H](OC(=O)c4ccccc4)[C@H]21)C3(C)C.O.O.O [DOCETAXEL]	–	43	Non-toxic	3.4	–	–	–	-19.6	–	–	–
